# Compound activity from PubChem BioAssay.
# This is a sample that favours compounds with a hit; in the whole collection about 3.8% have one here.
# Hep lipid drop – hepatic lipid droplet formation modulation | 0.4% of 240,000 active | AML12 mouse hepatocytes, oleate lipid droplets, BODIPY imaging | AID 1656 | inhibition, % at 6.5 µM;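 active means lipid droplet intensity inhibited by at least 50%, with more than 500 cells counted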
#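 Assay system: AML12 mouse liver cells | Compound dosing: One dose, 6.5 µM compound | Read-out basis: Droplet intensity reduction, % inhibition | Measured by: Fluorescence imaging, 20x objective, two fields per well | Schedule: Overnight treatment with compound plus oleate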
# RGS4 pot – potentiators or activators of RGS4; HEK293 M3R/inducible RGS4, carbachol calcium flux Fluo4; active compounds read low; B-score at 10 µM; 0.92% of 310,000 active; AID 463111;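 active means B-score of the integrated calcium signal more than 4 SD below the library mean, with starting fluorescence not abnormally high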;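 further: negative B-score means reduced calcium response which marks RGS4 activation or potentiation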
#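 test system = M3R-expressing HEK293 line, RGS4 induced by doxycycline | probe or stimulus = carbachol at ECmax as muscarinic agonist stimulus | timing = dye loading 30 min 37 °C, buffer rest 30 min RT | signal = calcium dye Fluo4 fluorescence | evaluation = B score from integrated fluorescence ratio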
# RGS4 block – inhibitors of human RGS4. 0.45% of 310,000 active. P49798. B-score at 10 µM. HEK293 M3R/RGS4 inducible, Fluo-4 calcium flux; active compounds read high; triggered by carbachol at its EC20;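 active means B-score, a plate-corrected calcium signal, over three deviations above library mean, with baseline fluorescence within five deviations of library mean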;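 further: RGS4 expression induced by doxycycline in cells with stable M3 receptor; B-score is computed from the integrated fluorescence ratio over baseline after carbachol; higher B-score means a larger calcium signal and so more RGS4 inhibition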
# Target sequence (P49798 whole entry, looked up): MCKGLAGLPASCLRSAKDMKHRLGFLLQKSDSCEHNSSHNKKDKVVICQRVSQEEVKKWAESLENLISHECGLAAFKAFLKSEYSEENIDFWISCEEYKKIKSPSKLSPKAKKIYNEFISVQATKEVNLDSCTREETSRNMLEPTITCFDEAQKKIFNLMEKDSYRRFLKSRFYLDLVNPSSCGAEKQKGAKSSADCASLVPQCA
# MrgX1 allo act – human MrgX1 positive allosteric modulation, primary screen; 0.63% of 310,000 active; MrgX1-HEK293, Fluo-4 calcium flux, FDSS; active compounds read high; B-score at 10 µM;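 active means plate-corrected calcium response at least 3 library SD above typical, normal starting fluorescence, not activating the receptor alone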;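 further: compound read alongside a low EC10 to EC30 dose of BAM8-22 agonist; peak minus trough fluorescence over baseline measured at the second addition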
# Target sequence (Q96LB2 whole entry, looked up): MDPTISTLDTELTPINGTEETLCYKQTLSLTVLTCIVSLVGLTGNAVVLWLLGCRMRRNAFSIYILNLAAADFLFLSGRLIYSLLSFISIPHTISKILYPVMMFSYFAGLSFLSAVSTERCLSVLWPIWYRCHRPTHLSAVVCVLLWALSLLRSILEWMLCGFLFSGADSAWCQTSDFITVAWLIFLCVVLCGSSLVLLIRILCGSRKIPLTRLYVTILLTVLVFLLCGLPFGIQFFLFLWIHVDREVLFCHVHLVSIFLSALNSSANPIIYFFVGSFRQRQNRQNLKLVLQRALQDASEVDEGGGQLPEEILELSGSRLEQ
# MrgX1 agonist – activates human MrgX1 receptor signaling | B-score at 10 µM | MrgX1-HEK293 cells, Fluo-4 calcium fluorescence, agonist mode; active compounds read high | 0.44% of 310,000 active | Q96LB2;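 active means calcium response B-score plate-corrected fluorescence ratio at least 3 library SD, with starting fluorescence B-score inside 5 SD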
#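 Material: MrgX1-expressing HEK293 cells / Dosing: compound as first of three additions / Incubation: overnight seeding, then 1 h dark dye loading / Signal: Fluo-4 NW calcium fluorescence / Evaluation: B-scored fluorescence response ratio / Benchmarks: positive and negative control wells on each plate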
# MrgX1 antagonist – blocks BAM8-22 activation of human MrgX1 receptor; MRGX1-HEK293 calcium flux, Fluo-4, BAM8-22 antagonism; active compounds read low; Q96LB2; 1.3% of 310,000 active; B-score at 10 µM; AID 588676;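 active means calcium-response B-score plate-corrected more than 3 library SD below zero, starting fluorescence within 5 deviations, no agonist response on first addition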;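 further: peak minus trough fluorescence over baseline after final BAM8-22 challenge near maximal dose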
# MrgX1 ant reconf – confirmation of human MrgX1 receptor antagonists. shares compounds with MrgX1 antagonist. MrgX1-HEK293, BAM8-22 calcium flux, Fluo-4; active compounds read low. remaining BAM8-22 calcium response % of control (active compounds read low), % at 10 µM. 19% of 2,300 active;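 active means remaining agonist calcium response no higher than 100% minus 3 SD of agonist-only control wells, with starting fluorescence near control levels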;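 further: agonist BAM8-22 given at a near maximal EC90 to ECmax level; peak minus minimum fluorescence divided by baseline after agonist addition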
# HEK293 Ca flux – MrgX1 antagonist counter-screen hit in parental HEK293 cells | shares compounds with MrgX1 antagonist | Fluo-4 calcium fluorescence, FDSS | fluorescence ratio F(max-min)/F0 at 10 µM | 2% of 4,000 active;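 active means duplicate-averaged calcium fluorescence ratio at least three times the standard deviation of buffer wells, a nonspecific response in parental cells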
# HEK293 Ca counter – MrgX1 allosteric activator counter-screen hit in parental HEK293 cells; AID 624114; fluorescence ratio F(max-min)/F0 at 10 µM; shares compounds with MrgX1 antagonist; parental HEK293 calcium flux, Fluo-4 fluorescence ratio; active compounds read high; 0.4% of 4,000 active;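 active means calcium fluorescence ratio, averaged over duplicates, at least 3 SD of the buffer-well ratio, meaning a nonspecific response in receptor-free cells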;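 further: untransfected parental HEK293 lacking MrgX1 used as counterscreen for MrgX1 allosteric activators; fluorescence change taken during the second addition on a kinetic imager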
# HEK293 Ca cntr2 – counter-screen for MrgX1 activators: effect in parental HEK293 cells. AID 624115. 8.7% of 4,000 active. Fluo-4 calcium fluorescence (FDSS); active compounds read high. fluorescence ratio F(max-min)/F0 at 10 µM. shares compounds with MrgX1 antagonist;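 active means calcium fluorescence ratio at least three times the spread of buffer wells, meaning a non-specific response in parental cells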
# The depositor's hits bear a star; i = inactive; nt = not tested or not shown.
SMILES,Hep lipid drop,RGS4 pot,RGS4 block,MrgX1 allo act,MrgX1 agonist,MrgX1 antagonist,MrgX1 ant reconf,HEK293 Ca flux,HEK293 Ca counter,HEK293 Ca cntr2
CCN(CC)CCOc1ccc2c(c1)C(=NO)c1cc(OCCN(CC)CC)ccc1-2,nt,i,i,i,i,i,nt,nt,nt,nt
COCc1nc(-c2ccc(-c3ccccc3)nc2OC)no1,5,i,i,i,i,i,nt,nt,nt,nt
COc1ccc(/C=N/NC(=O)c2nnn(-c3nonc3N)c2-c2cccs2)cc1OC,1,i,i,i,i,i,nt,nt,nt,nt
O=C(O)CCN1C(=O)NC2(CCCC2)C1=O,nt,i,i,i,i,-7.3*,i,i,i,i
c1coc(-c2nc(-c3ccco3)c(-c3ccco3)nc2-c2ccco2)c1,nt,i,i,i,i,i,nt,nt,nt,nt
O=C(N/N=C/c1ccc(F)cc1)c1cc(-c2ccco2)nc2ccccc12,nt,i,i,i,i,i,nt,nt,nt,nt
CCn1cc(CCCC(=O)NCc2ccc(OC)cc2)c2ccccc21,41,i,i,i,i,i,nt,nt,nt,nt
Cc1cccc(NC(=S)N2N=CCC2c2ccccc2)c1 (stereo not drawn),nt,i,i,i,i,i,nt,nt,nt,nt
O=C1N=C(c2ccccc2)C(c2ccccc2)N1 (stereo not drawn),nt,i,i,i,i,-7.3*,i,i,i,i
COCCNC(=O)c1cc2oc3ccccc3c2n1C,-5,i,i,i,i,-5*,i,i,i,i
Cc1ccc(C)c2nc3sc(C(=O)N4CCCc5ccccc54)c(N)c3cc12,nt,-7*,i,i,i,-5.4*,i,i,i,51*
CCN(C(=O)COc1ncnc2scc(-c3ccc(F)cc3)c12)C1CCS(=O)(=O)C1 (stereo not drawn),2,i,i,i,i,i,nt,nt,nt,nt
O=C(O)c1c2c(nc3ccccc13)/C(=C/c1ccc(OC(F)F)cc1)CCC2,2,i,i,i,i,i,nt,nt,nt,nt
Clc1ccc(/C=C/c2ncc[nH]2)c(Cl)c1,-28,i,i,i,i,i,nt,nt,nt,nt
COC(=O)c1ccc2c(=O)sc(N3CCC(C(N)=O)CC3)nc2c1,0,i,i,i,i,-7.6*,i,i,i,i
Cc1cc(C)n2nc(C(=O)N/N=C/c3cn(C)nc3C)nc2n1,-13,i,i,i,i,i,nt,nt,nt,nt
O=S(=O)(Nc1nnc(C(F)(F)F)s1)c1ccc(Cl)cc1,-2,i,i,i,i,i,nt,nt,nt,nt
COC(OC)c1ccnc(-c2ccc(OC(C)=O)cc2)n1,18,i,i,i,i,i,nt,nt,nt,nt
COc1cc(CN(C)C(C)C(=O)Nc2ccc([N+](=O)[O-])cc2Cl)ccc1OC(F)F (stereo not drawn),-7,i,i,i,i,-21*,i,i,i,i
Cc1cccc2sc(NS(C)(=O)=O)nc12,9,i,i,i,i,i,nt,nt,nt,nt
O=C(Nc1ccc(F)c(Cl)c1)Nc1cnccn1,0,i,i,i,i,-6.2*,i,i,i,i
Cc1ccccc1CNS(=O)(=O)c1ccc2c(c1)OCCO2,-12,i,i,i,i,-4.7*,i,i,i,i
COc1ccc(C(O)C(CN2CCOCC2)c2ccccc2)cc1F (stereo not drawn),-3,i,i,i,i,-5.6*,i,i,i,i
COC(C(=O)NC(C(C)C)C(C)C)c1ccccc1 (stereo not drawn),7,i,i,i,i,-5.9*,i,i,i,i
Cc1c(O)ccc2c(CC(=O)N[C@@H](Cc3ccccc3)C(=O)O)cc(=O)oc12,nt,i,i,i,i,-4.9*,84%*,i,i,i
SMILES,Hep lipid drop,RGS4 pot,RGS4 block,MrgX1 allo act,MrgX1 agonist,MrgX1 antagonist,MrgX1 ant reconf,HEK293 Ca flux,HEK293 Ca counter,HEK293 Ca cntr2
O=C(c1ccccc1NS(=O)(=O)c1ccc(F)cc1)N1CCOCC1,-5,i,i,i,i,i,nt,nt,nt,nt
O=C(NCc1ccccc1)C(=O)NCC1CCCN1S(=O)(=O)c1cccs1 (stereo not drawn),nt,i,i,i,i,-16*,i,i,i,i
Cc1ccccc1NC(=O)Cc1nc(CCl)cs1,nt,i,i,i,i,-5.4*,i,i,i,i
COCCNC(=O)c1ccccc1NC(=O)CSc1ccc(C)cc1,4,i,i,i,i,i,nt,nt,nt,nt
O=C(Nc1cc(S(=O)(=O)Nc2ccccc2Cl)ccc1O)c1sc2cc(Cl)ccc2c1Cl,2,i,i,i,i,i,nt,nt,nt,nt
O=C(Nc1ccc(Cl)cc1)Nc1cnccn1,-1,i,i,i,i,i,nt,nt,nt,nt
CCN1CCN(c2nc3c(c(=O)[nH]c(=O)n3C)n2CCSc2nc3ccccc3s2)CC1,nt,i,i,i,i,-6.3*,i,i,i,i
Cc1ccc(C)c(-c2nnc(NC(=O)CCS(=O)(=O)c3ccc(F)cc3)o2)c1,nt,i,i,i,i,-4.7*,i,i,i,i
CSc1ccccc1OCc1cc(C(=O)NC2CCc3ccccc32)no1 (stereo not drawn),14,i,i,i,i,i,nt,nt,nt,nt
c1ccc(-c2nc(-c3ccncc3)no2)cc1,0,i,i,i,i,-7.6*,i,i,i,i
O=C(NCCN1CCOCC1)c1ccc(/C=C2\Sc3ccccc3N(Cc3ccccc3F)C2=O)cc1,-2,i,i,i,i,i,nt,nt,nt,nt
O=C(Nc1ccccc1)c1ccc2nc(-c3ccco3)c(-c3ccco3)nc2c1,-4,i,i,i,i,-4.6*,79%*,i,i,i
COc1ccc(/C=C/C(=O)N2CCN(c3ccccn3)CC2)c(OC)c1OC,-3,i,i,i,i,i,nt,nt,nt,nt
